Measurements taken from PMC5598375 (Toxicology Reports, 2014).
Marks after values point to notes of the source that are not given here.

Key:
[1] = test system: 48 h-larvae mwh +/+ flr^3; assay: Wing spot test; assay type: in vivo, Drosophila melanogaster; conditions: for Small single spots (1–2 cells), statistical diagnosis / Total spots, statistical diagnosis: m = 2; for Small single spots (1–2 cells), statistical diagnosis / Total spots, statistical diagnosis / Large single spots (>cells), statistical diagnosis / Twin spots, statistical diagnosis: vs control; for Large single spots (>cells), statistical diagnosis / Twin spots, statistical diagnosis: m = 5
Method in brief: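 Crosses: mwh/mwh females × flr3/TM3,Bds males mated 2 h, eggs laid over 2 h. 48 h larvae were collected on 20% sucrose, washed in 24 ± 1 °C water, held 24 h in the dark on filter paper with PP-IX (0–69 mM in 5% sucrose), then fed CrO3 (0.025–2.5 mM) in instant medium, in triplicate. Non-Ser wings were scored at 40× for small (1–2 cells), large and twin spots. Frei–Würgler one-sided test, α=β=0.05, m multiplication factor.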

[2] = test system: 48 h-old mwh+/+flr^3 larvae; assay: Toxicity test; assay type: in vivo, Drosophila melanogaster; conditions: for % of non-viable larvae / No. of viable larvae ± SEM: 500 larvae

## [O]=[Cr](=[O])=[O] [CrO3, chromium trioxide]
[1]; CrO3 0.025 mM, 120 wings
  Large single spots (>cells) per wing: 0.04 spots per wing
  Large single spots (>cells), number of spots: 5
  Small single spots (1–2 cells) per wing: 0.26 spots per wing
  Small single spots (1–2 cells), number of spots: 31
  Total spots per wing: 0.33 spots per wing
  Total spots, number of spots: 40
  Twin spots per wing: 0.03 spots per wing
  Twin spots, number of spots: 4
[1]; CrO3 0.025 mM
  Small single spots (1–2 cells), statistical diagnosis: −
  Total spots, statistical diagnosis: −
  Large single spots (>cells), statistical diagnosis: −
[1]; CrO3 0.25 mM and higher, all kinds of spots
  Statistical significance of spot induction vs control: Statistical significant differences were found for all kinds of spots
[1]; CrO3 0.25 mM, 150 wings
  Large single spots (>cells) per wing: 0.11 spots per wing
  Large single spots (>cells), number of spots: 16
  Small single spots (1–2 cells) per wing: 0.43 spots per wing
  Small single spots (1–2 cells), number of spots: 64
  Total spots per wing: 0.59 spots per wing
  Total spots, number of spots: 88
  Twin spots per wing: 0.05 spots per wing
  Twin spots, number of spots: 8
[1]; CrO3 0.25 mM
  Small single spots (1–2 cells), statistical diagnosis: +
  Total spots, statistical diagnosis: +
  Large single spots (>cells), statistical diagnosis: −
  Twin spots, statistical diagnosis: +
[1]; CrO3 1.25 mM, 118 wings
  Large single spots (>cells) per wing: 0.36 spots per wing
  Large single spots (>cells), number of spots: 42
  Small single spots (1–2 cells) per wing: 0.63 spots per wing
  Small single spots (1–2 cells), number of spots: 74
  Total spots per wing: 1.12 spots per wing
  Total spots, number of spots: 132
  Twin spots per wing: 0.14 spots per wing
  Twin spots, number of spots: 16
[1]; CrO3 1.25 mM
  Small single spots (1–2 cells), statistical diagnosis: +
  Total spots, statistical diagnosis: +
  Large single spots (>cells), statistical diagnosis: +
  Twin spots, statistical diagnosis: +
[1]; CrO3 2.0 mM, 80 wings
  Large single spots (>cells) per wing: 0.52 spots per wing
  Large single spots (>cells), number of spots: 42
  Small single spots (1–2 cells) per wing: 0.81 spots per wing
  Small single spots (1–2 cells), number of spots: 65
  Total spots per wing: 1.79 spots per wing
  Total spots, number of spots: 143
  Twin spots per wing: 0.45 spots per wing
  Twin spots, number of spots: 36
[1]; CrO3 2.0 mM
  Small single spots (1–2 cells), statistical diagnosis: +
  Total spots, statistical diagnosis: +
  Large single spots (>cells), statistical diagnosis: +
  Twin spots, statistical diagnosis: +
[1]; CrO3 2.5 mM, 120 wings
  Large single spots (>cells) per wing: 1.97 spots per wing
  Large single spots (>cells), number of spots: 236
  Small single spots (1–2 cells) per wing: 2.87 spots per wing
  Small single spots (1–2 cells), number of spots: 344
  Total spots per wing: 6.95 spots per wing
  Total spots, number of spots: 834
  Twin spots per wing: 2.11 spots per wing
  Twin spots, number of spots: 254
[1]; CrO3 2.5 mM
  Small single spots (1–2 cells), statistical diagnosis: +
  Total spots, statistical diagnosis: +
  Large single spots (>cells), statistical diagnosis: +
  Twin spots, statistical diagnosis: +
[1]; higher CrO3 concentration (2.5 mM)
  Frequency of mutation relative to the control group: 20 times
[2]; CrO3 0.25 mM
  % of non-viable larvae: 10%
  No. of viable larvae ± SEM: 448 ± 0.3
[2]; CrO3 2.0 mM
  No. of viable larvae ± SEM: 325 ± 2.8
[2]; CrO3 2.0 mM, significant to p < 0.05 compared with control
  % of non-viable larvae: 35 ^* %
[2]; CrO3 2.5 mM
  Mortality: 61%
  Reduction of viability over the control: 45%
  No. of viable larvae ± SEM: 194 ± 0.8
[2]; CrO3 2.5 mM, significant to p < 0.05 compared with control
  % of non-viable larvae: 61 ^* %
[2]; CrO3 2 and 2.5 mM
  Toxicity compared to the control: toxic
